Laboratory results: ChEMBL document CHEMBL1153750, “ent-kaurane and ent-pimarane diterpenoids from Siegesbeckia pubescens” (J Nat Prod, 2010)
Values after ≈ are worked out from the molar mass of the structure shown.

What was measured:
Format in all cases: functional, cell-based
HeLa = assay: Cytotoxicity against human HeLa cells after 44 hrs by MTT assay
Outline: (§1)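 Exponential-phase cells seeded at 5 × 10⁴ per well and preincubated 24 h at 37 °C, 5% CO₂. Test agent added in triplicate at final 10, 50 and 100 μg/mL, incubated 44 h at 37 °C. MTT then added for 4 h at 37 °C, absorbance read at 490 nm. IC50 derived from percentage inhibition by linear regression.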

B16 = assay: Cytotoxicity against mouse B16 cells after 44 hrs by MTT assay; outline: as §1
[1] = Cytotoxicity against rat HSC-T6 cells after 44 hrs by MTT assay; outline: as §1
[2] = Homo sapiens, HeLa, 44 h, read-out: IC50
[3] = Mus musculus, B16, 44 h, read-out: IC50
[4] = Rattus norvegicus, HSC-T6, 44 h, read-out: IC50

Row | Compound | IC50 (HeLa; [2]) [mg/L] | IC50 (B16; [3]) [mg/L] | IC50 [1, 4] [mg/L] | IC50 (B16; b16) | IC50 ([1]; hsc-t6) | IC50 (HeLa; hela)
1 | CC(=O)OC[C@@]1(C(=O)O)CCC[C@@]2(C)[C@@H]3CC[C@H]4C[C@@]3(CC[C@H]12)C[C@H]4COC(=O)C(C)C | 24.6 (≈ 54.8 µM) | 22.8 (≈ 50.8 µM) | 24.6 (≈ 54.8 µM) | – | – | –
2 | CC1(C)OC[C@@H]([C@]2(C)C=C3CC[C@@H]4C(C)(C)[C@H](O)CC[C@@]4(C)C3CC2)O1 (stereo partly drawn) | 11.7 (≈ 32.3 µM) | 7.8 (≈ 21.5 µM) | 12.6 (≈ 34.8 µM) | – | – | –
3 | C[C@@]12CCC[C@@](C)(C(=O)O)[C@H]1CC[C@@]13C[C@H](CC[C@H]12)[C@@](O)(CO)C3 | > 100 | > 100 | > 100 | – | – | –
4 | CC1(C)[C@H](O)CC[C@@]2(C)[C@@H]3CC[C@](C)([C@@H](O)CO)C=C3CC[C@H]12 [DARUTIGENOL] | > 100 | – | – | Not Active | Not Active | –
5 | C[C@@]1(CO)C[C@@H](O)C[C@@]2(C)[C@@H]3CC[C@](C)([C@@H](O)CO)C=C3CC[C@H]12 [KIRENOL] | – | > 100 | > 100 | – | – | Not Active
6 | CC(=O)O[C@H]1C(=O)[C@@]2(C)[C@H]([C@H](OC(=O)c3ccccc3)[C@]3(O)C[C@H](OC(=O)[C@H](O)[C@@H](NC(=O)c4ccccc4)c4ccccc4)C(C)=C1C3(C)C)[C@]1(OC(C)=O)CO[C@@H]1C[C@@H]2O [PACLITAXEL] | 0.61 (≈ 0.714 µM) | 0.63 (≈ 0.738 µM) | 0.75 (≈ 0.878 µM) | – | – | –
